Results reported in ChEMBL document CHEMBL4257549, “Design, synthesis and biological evaluation of benzimidazole-rhodanine conjugates as potent topoisomerase II inhibitors” (Medchemcomm, 2018).
Active and inactive are the calls of the source. The rule behind the calls is not given here.

Tested on: Raji
Assay: Cytotoxicity against human Raji cells after 48 hrs by MTT assay
Assay type: functional, cell-based
Details: not given
Summary of the method: (§1)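 Cells seeded at 5000 per well, left overnight, then exposed to compound at 0–50 μM for 48 h. MTT (20 μL of 2.5 mg mL−1) added for a further 4 h at 37 °C, formazan dissolved in DMSO, absorbance read at 570 nm. Quadruplicate wells, N > 2 determinations, mean IC50 taken as the concentration reducing cell number to 50%.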

Row | Compound | IC50 [µM]
1 | O=C(O)CCN1C(=O)/C(=C/c2nc3ccccc3n2Cc2ccccc2F)SC1=S | 11.3
2 | O=C(O)CN1C(=O)/C(=C/c2nc3ccccc3n2Cc2ccc(Br)cc2)SC1=S | 1.19
3 | O=C(O)CN1C(=O)/C(=C/c2nc3ccccc3n2Cc2ccc([N+](=O)[O-])cc2)SC1=S | 2.51
4 | COc1ccc(C(=O)Cn2c(/C=C3\SC(=S)N(CC(=O)O)C3=O)nc3ccccc32)cc1 | 6.32
5 | Cc1ccc(Cn2c(/C=C3\SC(=S)NC3=O)nc3ccccc32)cc1 | 4.48
6 | O=C(O)CN1C(=O)/C(=C/c2nc3ccccc3n2Cc2ccc(Br)cc2F)SC1=S | 11.4
7 | O=C(O)CN1C(=O)/C(=C/c2nc3ccccc3n2Cc2cccc(F)c2)SC1=S | 13.3
8 | Cc1ccc(Cn2c(/C=C3\SC(=S)N(CCC(=O)O)C3=O)nc3ccccc32)cc1 | 6.68
9 | Cc1ccc(C(=O)Cn2c(/C=C3\SC(=S)N(CC(=O)O)C3=O)nc3ccccc32)cc1 | 12.3

Species: Homo sapiens
Assay: Inhibition of human topoisomerase 2-mediated pBR322 DNA relaxation at 20 uM after 30 mins by agarose gel electrophoresis
Details: not given

Row | Compound | inhibition
10 | O=C(O)CCN1C(=O)/C(=C/c2nc3ccccc3n2Cc2ccccc2F)SC1=S | inactive
11 | O=C(O)CN1C(=O)/C(=C/c2nc3ccccc3n2Cc2ccc(Br)cc2)SC1=S | Active
12 | O=C(O)CN1C(=O)/C(=C/c2nc3ccccc3n2Cc2ccc([N+](=O)[O-])cc2)SC1=S | inactive
13 | COc1ccc(C(=O)Cn2c(/C=C3\SC(=S)N(CC(=O)O)C3=O)nc3ccccc32)cc1 | inactive
14 | Cc1ccc(Cn2c(/C=C3\SC(=S)NC3=O)nc3ccccc32)cc1 | Active
15 | O=C(O)CN1C(=O)/C(=C/c2nc3ccccc3n2Cc2ccc(Br)cc2F)SC1=S | inactive
16 | O=C(O)CN1C(=O)/C(=C/c2nc3ccccc3n2Cc2cccc(F)c2)SC1=S | inactive
17 | Cc1ccc(Cn2c(/C=C3\SC(=S)N(CCC(=O)O)C3=O)nc3ccccc32)cc1 | inactive
18 | Cc1ccc(C(=O)Cn2c(/C=C3\SC(=S)N(CC(=O)O)C3=O)nc3ccccc32)cc1 | Active

Tested on: PC-3
Assay: Cytotoxicity against human PC3 cells after 48 hrs by MTT assay
Assay type: functional, cell-based
Details: PC-3, 48 h
Summary of the method: as §1

Row | Compound | IC50 [µM]
19 | O=C(O)CCN1C(=O)/C(=C/c2nc3ccccc3n2Cc2ccccc2F)SC1=S | 28.6
20 | O=C(O)CN1C(=O)/C(=C/c2nc3ccccc3n2Cc2ccc(Br)cc2)SC1=S | 8.49
21 | O=C(O)CN1C(=O)/C(=C/c2nc3ccccc3n2Cc2ccc([N+](=O)[O-])cc2)SC1=S | 8.27
22 | COc1ccc(C(=O)Cn2c(/C=C3\SC(=S)N(CC(=O)O)C3=O)nc3ccccc32)cc1 | 8.75
23 | Cc1ccc(Cn2c(/C=C3\SC(=S)NC3=O)nc3ccccc32)cc1 | 9.78
24 | O=C(O)CN1C(=O)/C(=C/c2nc3ccccc3n2Cc2ccc(Br)cc2F)SC1=S | 21.1
25 | O=C(O)CN1C(=O)/C(=C/c2nc3ccccc3n2Cc2cccc(F)c2)SC1=S | 35.7
26 | Cc1ccc(Cn2c(/C=C3\SC(=S)N(CCC(=O)O)C3=O)nc3ccccc32)cc1 | 9.31
27 | Cc1ccc(C(=O)Cn2c(/C=C3\SC(=S)N(CC(=O)O)C3=O)nc3ccccc32)cc1 | 8.75

Tested on: HeLa
Assay: Cytotoxicity against human HeLa cells after 48 hrs by MTT assay
Assay type: functional, cell-based
Details: not given
Summary of the method: as §1

Row | Compound | IC50 [µM]
28 | O=C(O)CCN1C(=O)/C(=C/c2nc3ccccc3n2Cc2ccccc2F)SC1=S | 26.5
29 | O=C(O)CN1C(=O)/C(=C/c2nc3ccccc3n2Cc2ccc(Br)cc2)SC1=S | 12.9
30 | O=C(O)CN1C(=O)/C(=C/c2nc3ccccc3n2Cc2ccc([N+](=O)[O-])cc2)SC1=S | 18.6
31 | COc1ccc(C(=O)Cn2c(/C=C3\SC(=S)N(CC(=O)O)C3=O)nc3ccccc32)cc1 | 26.7
32 | Cc1ccc(Cn2c(/C=C3\SC(=S)NC3=O)nc3ccccc32)cc1 | 25.2
33 | O=C(O)CN1C(=O)/C(=C/c2nc3ccccc3n2Cc2ccc(Br)cc2F)SC1=S | > 50
34 | O=C(O)CN1C(=O)/C(=C/c2nc3ccccc3n2Cc2cccc(F)c2)SC1=S | > 50
35 | Cc1ccc(Cn2c(/C=C3\SC(=S)N(CCC(=O)O)C3=O)nc3ccccc32)cc1 | 11.2
36 | Cc1ccc(C(=O)Cn2c(/C=C3\SC(=S)N(CC(=O)O)C3=O)nc3ccccc32)cc1 | 27.4

Tested on: MDA-MB-231
Assay: Cytotoxicity against human MDA-MB-231 cells after 48 hrs by MTT assay
Assay type: functional, cell-based
Details: MDA-MB-231, 48 h
Summary of the method: as §1

Row | Compound | IC50 [µM]
37 | O=C(O)CCN1C(=O)/C(=C/c2nc3ccccc3n2Cc2ccccc2F)SC1=S | 9.53
38 | O=C(O)CN1C(=O)/C(=C/c2nc3ccccc3n2Cc2ccc(Br)cc2)SC1=S | 8.72
39 | O=C(O)CN1C(=O)/C(=C/c2nc3ccccc3n2Cc2ccc([N+](=O)[O-])cc2)SC1=S | 7.76
40 | COc1ccc(C(=O)Cn2c(/C=C3\SC(=S)N(CC(=O)O)C3=O)nc3ccccc32)cc1 | 12.9
41 | Cc1ccc(Cn2c(/C=C3\SC(=S)NC3=O)nc3ccccc32)cc1 | 6.42
42 | O=C(O)CN1C(=O)/C(=C/c2nc3ccccc3n2Cc2ccc(Br)cc2F)SC1=S | 28.4
43 | O=C(O)CN1C(=O)/C(=C/c2nc3ccccc3n2Cc2cccc(F)c2)SC1=S | 22.5
44 | Cc1ccc(Cn2c(/C=C3\SC(=S)N(CCC(=O)O)C3=O)nc3ccccc32)cc1 | 3.79
45 | Cc1ccc(C(=O)Cn2c(/C=C3\SC(=S)N(CC(=O)O)C3=O)nc3ccccc32)cc1 | 16.9

Tested on: HL-60
Assay: Cytotoxicity against human HL60 cells after 48 hrs by MTT assay
Assay type: functional, cell-based
Details: HL-60, 48 h
Summary of the method: as §1

Row | Compound | IC50 [µM]
46 | O=C(O)CCN1C(=O)/C(=C/c2nc3ccccc3n2Cc2ccccc2F)SC1=S | 5.72
47 | O=C(O)CN1C(=O)/C(=C/c2nc3ccccc3n2Cc2ccc(Br)cc2)SC1=S | 0.87
48 | O=C(O)CN1C(=O)/C(=C/c2nc3ccccc3n2Cc2ccc([N+](=O)[O-])cc2)SC1=S | 5.32
49 | COc1ccc(C(=O)Cn2c(/C=C3\SC(=S)N(CC(=O)O)C3=O)nc3ccccc32)cc1 | 5.44
50 | Cc1ccc(Cn2c(/C=C3\SC(=S)NC3=O)nc3ccccc32)cc1 | 2.66
51 | O=C(O)CN1C(=O)/C(=C/c2nc3ccccc3n2Cc2ccc(Br)cc2F)SC1=S | 6.42
52 | O=C(O)CN1C(=O)/C(=C/c2nc3ccccc3n2Cc2cccc(F)c2)SC1=S | 7.21
53 | Cc1ccc(Cn2c(/C=C3\SC(=S)N(CCC(=O)O)C3=O)nc3ccccc32)cc1 | 4.14
54 | Cc1ccc(C(=O)Cn2c(/C=C3\SC(=S)N(CC(=O)O)C3=O)nc3ccccc32)cc1 | 15.9

Tested on: A549
Assay: Cytotoxicity against human A549 cells after 48 hrs by MTT assay
Assay type: functional, cell-based
Details: A549, 48 h
Summary of the method: as §1

Row | Compound | IC50 [µM]
55 | O=C(O)CCN1C(=O)/C(=C/c2nc3ccccc3n2Cc2ccccc2F)SC1=S | 18.7
56 | O=C(O)CN1C(=O)/C(=C/c2nc3ccccc3n2Cc2ccc(Br)cc2)SC1=S | 9.12
57 | O=C(O)CN1C(=O)/C(=C/c2nc3ccccc3n2Cc2ccc([N+](=O)[O-])cc2)SC1=S | 11.4
58 | COc1ccc(C(=O)Cn2c(/C=C3\SC(=S)N(CC(=O)O)C3=O)nc3ccccc32)cc1 | 5.15
59 | Cc1ccc(Cn2c(/C=C3\SC(=S)NC3=O)nc3ccccc32)cc1 | 5.31
60 | O=C(O)CN1C(=O)/C(=C/c2nc3ccccc3n2Cc2ccc(Br)cc2F)SC1=S | 27.3
61 | O=C(O)CN1C(=O)/C(=C/c2nc3ccccc3n2Cc2cccc(F)c2)SC1=S | 23.2
62 | Cc1ccc(Cn2c(/C=C3\SC(=S)N(CCC(=O)O)C3=O)nc3ccccc32)cc1 | 8.74
63 | Cc1ccc(C(=O)Cn2c(/C=C3\SC(=S)N(CC(=O)O)C3=O)nc3ccccc32)cc1 | 9.46

Target: T1, DNA topoisomerase 1 (Homo sapiens) (UniProt P11387)
T1 sequence (whole entry): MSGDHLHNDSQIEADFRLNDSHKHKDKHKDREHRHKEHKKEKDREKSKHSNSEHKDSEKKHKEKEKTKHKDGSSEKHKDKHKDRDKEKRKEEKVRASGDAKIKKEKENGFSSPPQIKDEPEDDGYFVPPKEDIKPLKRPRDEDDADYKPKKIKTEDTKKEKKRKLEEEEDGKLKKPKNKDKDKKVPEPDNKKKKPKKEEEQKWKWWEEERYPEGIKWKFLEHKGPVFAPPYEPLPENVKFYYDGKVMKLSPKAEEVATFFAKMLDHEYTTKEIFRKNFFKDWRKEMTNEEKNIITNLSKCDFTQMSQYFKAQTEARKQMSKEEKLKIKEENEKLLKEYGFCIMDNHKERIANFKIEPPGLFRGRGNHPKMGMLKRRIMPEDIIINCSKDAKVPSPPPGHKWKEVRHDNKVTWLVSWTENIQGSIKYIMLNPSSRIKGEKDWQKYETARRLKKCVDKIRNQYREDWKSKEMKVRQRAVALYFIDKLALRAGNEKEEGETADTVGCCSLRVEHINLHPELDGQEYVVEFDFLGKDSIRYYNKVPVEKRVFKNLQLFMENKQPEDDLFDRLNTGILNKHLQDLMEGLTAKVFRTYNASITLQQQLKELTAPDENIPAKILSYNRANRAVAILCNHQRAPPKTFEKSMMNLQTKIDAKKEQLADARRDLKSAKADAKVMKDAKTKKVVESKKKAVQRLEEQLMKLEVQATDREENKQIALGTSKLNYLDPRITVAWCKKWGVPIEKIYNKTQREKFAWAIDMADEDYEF
Assay: Inhibition of topoisomerase 1 (unknown origin)-mediated pBR322 DNA relaxation at 50 uM after 30 mins by agarose gel electrophoresis
Details: not given
Summary of the method: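 Topo I relaxation of pBR322 with compound at 30 min, 37 °C, camptothecin positive control. Stopped with SDS/bromophenol blue/glycerol dye, run on 1% agarose in TAE for 1.5 h, Ged Red stained, UV visualized.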

Row | Compound | inhibition
64 | O=C(O)CCN1C(=O)/C(=C/c2nc3ccccc3n2Cc2ccccc2F)SC1=S | inactive
65 | O=C(O)CN1C(=O)/C(=C/c2nc3ccccc3n2Cc2ccc(Br)cc2)SC1=S | inactive
66 | O=C(O)CN1C(=O)/C(=C/c2nc3ccccc3n2Cc2ccc([N+](=O)[O-])cc2)SC1=S | inactive
67 | COc1ccc(C(=O)Cn2c(/C=C3\SC(=S)N(CC(=O)O)C3=O)nc3ccccc32)cc1 | inactive
68 | Cc1ccc(Cn2c(/C=C3\SC(=S)NC3=O)nc3ccccc32)cc1 | inactive
69 | O=C(O)CN1C(=O)/C(=C/c2nc3ccccc3n2Cc2ccc(Br)cc2F)SC1=S | inactive
70 | O=C(O)CN1C(=O)/C(=C/c2nc3ccccc3n2Cc2cccc(F)c2)SC1=S | inactive
71 | Cc1ccc(Cn2c(/C=C3\SC(=S)N(CCC(=O)O)C3=O)nc3ccccc32)cc1 | inactive
72 | Cc1ccc(C(=O)Cn2c(/C=C3\SC(=S)N(CC(=O)O)C3=O)nc3ccccc32)cc1 | inactive

Species: Homo sapiens
Assay: Inhibition of human topoisomerase 2-mediated pBR322 DNA relaxation at 50 uM after 30 mins by agarose gel electrophoresis
Details: not given
Summary of the method: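 Relaxation of 200 ng supercoiled pBR322 by 1 U Topo II (TopoGEN) in 20 μL buffer: 50 mM Tris-HCl pH 8.0, 150 mM NaCl, 10 mM MgCl2, 2 mM ATP, 0.5 mM DTT, 30 μg/mL BSA. Incubated 30 min at 37 °C, stopped with sarcosyl/glycerol dye. Products run on 1% agarose in TAE (1.5 h, 75 V), Ged Red stained, UV imaged; etoposide positive control.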

Row | Compound | inhibition
73 | O=C(O)CN1C(=O)/C(=C/c2nc3ccccc3n2Cc2ccc(Br)cc2F)SC1=S | Active
